# ChEMBL document CHEMBL2380285, “Quinolin-4(1H)-imines are potent antiplasmodial drugs targeting the liver stage of malaria” (J Med Chem, 2013)
# Activity calls are given as the source filed them. The rule behind the calls is not given here.
# Tests used:
# [1] = Cytotoxicity against human HepG2 cells after 48 hrs by Alamar Blue assay; format: cell-based
# [2] = Binding affinity to hematin (unknown origin) by UV-visible titration analysis
# [3] = Inhibition of heme crystallization to hemozoin; format: functional
# [4] = test system: Plasmodium berghei; experiment: Antiplasmodial activity against liver stage Plasmodium berghei infected in human HuH7 cells co-expressing GFP-Luccon treated for 1 hr prior to infection followed by 24 hrs after compound washout measured after 48 hrs post-infection by Alamar Blue assay; format: functional, organism-based; settings: Huh-7
# Method in brief: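 Huh-7 hepatoma cells infected with P. berghei were exposed to a rising series of inhibitor concentrations, with 10 μM the highest tested. IC50 was read from sigmoidal concentration–response curves.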
# [5] = Selectivity index, ratio of CC50 for human HepG2 cells to IC50 for liver stage Plasmodium berghei; format: functional
# [6] = Half life in rat liver microsomes at 1 uM after 24 hrs by LC-MS/MS analysis
# [7] = test system: Plasmodium falciparum; experiment: Antiplasmodial activity against ring stage Plasmodium falciparum W2 infected in human RBC after 48 hrs by FACS analysis; format: functional, organism-based; settings: W2, 48 h
# [8] = biological target: T1, Dihydroorotate dehydrogenase (fumarate) (Saccharomyces cerevisiae S288c) (UniProt P28272); experiment: Inhibition of Saccharomyces cerevisiae DHODH expressed in Plasmodium falciparum Dd2 by [3H]-hypoxanthine incorporation assay
# T1 sequence (whole entry): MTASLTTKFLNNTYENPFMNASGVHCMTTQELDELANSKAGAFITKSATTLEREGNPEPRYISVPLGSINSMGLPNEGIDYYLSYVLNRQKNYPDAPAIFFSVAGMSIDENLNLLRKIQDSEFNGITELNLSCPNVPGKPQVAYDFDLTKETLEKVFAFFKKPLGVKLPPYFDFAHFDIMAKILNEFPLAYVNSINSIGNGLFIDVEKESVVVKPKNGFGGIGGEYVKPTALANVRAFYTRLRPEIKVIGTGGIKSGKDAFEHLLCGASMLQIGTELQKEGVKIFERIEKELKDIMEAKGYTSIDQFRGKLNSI
# [9] = test system: Plasmodium falciparum; experiment: Inhibition of Plasmodium falciparum thioredoxin reductase using DTNB as substrate up to 50 uM after 1 hr by colorimetric assay
# [10] = Inhibition of Cytochrome b-c1 complex in Plasmodium falciparum 3D7A mitochondria assessed as antimycin-sensitive decylubiquinol-cytochrome c oxidoreductase level
# [11] = test system: Plasmodium berghei; experiment: Ratio of primaquine IC50 to compound IC50 for liver stage Plasmodium berghei infected in human HuH7 cells; format: functional, Huh-7
# [12] = test system: Plasmodium falciparum; experiment: Inhibition of Plasmodium falciparum Enoyl-ACP reductase using Crotonoyl-CoA as substrate up to 50 uM after 20 mins by fluorescence assay
# [13] = biological target: T1, Dihydroorotate dehydrogenase (fumarate) (Saccharomyces cerevisiae S288c); experiment: Inhibition of Saccharomyces cerevisiae DHODH expressed in Plasmodium falciparum Dd2 by [3H]-hypoxanthine incorporation assay in presence of proguanil
Structure (SMILES),logKA [2],IC50 [3],IC50 [7],CC50 at 48 h [1],IC50 [4],Ratio CC50/IC50 [5],further results
CCn1cc/c(=N\c2ccc(-c3ccccc3)cc2)c2ccc(Cl)cc21,5.6,18.9 µM,0.54 µM,4.61 µM,0.2 µM,23.6,"half-life at 24 h, 1 µM ([6]; liver microsomes): 4 h"
O=C(CC1NCCCC1O)Cn1cnc2cc(Br)c(Cl)cc2c1=O (stereo unspecified) [HALOFUGINONE],,,,,0.017 µM,,
CCn1cc/c(=N\c2cccc(CCc3ccc(OC(F)(F)F)cc3)c2)c2ccc(C(F)(F)F)cc21,4.9,,1.67 µM,6.09 µM,0.235 µM,25.9,
CCN(CC)CCCC(C)Nc1ccnc2cc(Cl)ccc12 (stereo unspecified) [CHLOROQUINE],,6.6 µM,,,,,
Cc1nc(C)c(Cl)c(O)c1Cl [CLOPIDOL],4.7,,,,1.46 µM,,
CCn1cc/c(=N\c2cccc(CCc3ccc(Cl)cc3)c2)c(Cl)c1,,,,,0.407 µM,,
O=C1C(O)=C([C@H]2CC[C@H](c3ccc(Cl)cc3)CC2)C(=O)c2ccccc21 [ATOVAQUONE],,,,,0.000376 µM,,IC50 [10]: 0.0003 µM
CCn1cc/c(=N\c2ccc(Oc3ccc(Cl)cc3)cc2)c2ccc(Cl)cc21,5.1,16.2 µM,1.09 µM,2.69 µM,0.087 µM,30.9,"half-life at 24 h, 1 µM ([6]; microsomes): 3.9 h; Ratio IC50 [11]: 94"

# More lines, in order of falling IC50 [7], values ahead:
logKA [2],IC50 [3],IC50 [7],Structure (SMILES),CC50 at 48 h [1],IC50 [4],Ratio CC50/IC50 [5],further results
,,5.88 µM,CCOC(=O)c1cn(C)c2ccc(F)cc2/c1=N/c1ccc(-c2ccccc2)cc1,,> 10 µM,,
,,5.32 µM,CCOC(=O)c1cn(CC)c2ccc(F)cc2/c1=N/c1ccc(-c2ccccc2)cc1,,> 10 µM,,
5.2,,3.11 µM,CCn1cc/c(=N\c2cccc(CCc3ccc(OC(F)(F)F)cc3)c2)c2ccc(Cl)cc21,3.94 µM,0.227 µM,17.4,
5,,1.69 µM,CCn1cc/c(=N\c2ccc(Cc3ccccc3)cc2)c2ccc(Cl)cc21,2.89 µM,0.589 µM,4.91,
3.9,,1.56 µM,CCn1cc/c(=N\c2ccc(Oc3cccc(OC(F)(F)F)c3)cc2)c2ccc(C(F)(F)F)cc21,12.9 µM,0.537 µM,24,"half-life at 24 h, 1 µM ([6]; microsomes): 8.5 h"
,,1.26 µM,CCn1cc/c(=N\c2ccc(Oc3ccc(C(F)(F)F)cc3)cc2)c2ccc(Cl)cc21,3.2 µM,0.234 µM,,
5.1,15.4 µM,1.18 µM,CCn1cc/c(=N\c2ccc(Oc3cccc(OC(F)(F)F)c3)cc2)c2ccc(Cl)cc21,5.16 µM,0.081 µM,63.7,inhibition [8]: inactive; inhibition [9]: inactive; IC50 [10]: 1.2 µM; Ratio IC50 [11]: 94; inhibition [12]: inactive; inhibition [13]: inactive
4.9,,1.08 µM,Cn1cc/c(=N\c2ccc(Oc3ccc(C(F)(F)F)cc3)cc2)c2ccc(Cl)cc21,3.08 µM,0.229 µM,13.4,"half-life at 24 h, 1 µM ([6]; liver microsomes): 4.1 h"
4.9,13.5 µM,0.96 µM,CCn1cc/c(=N\c2ccc(Oc3ccc(OC(F)(F)F)cc3)cc2)c2ccc(Cl)cc21,3.53 µM,0.145 µM,24.3,
5.4,,0.89 µM,CCn1cc/c(=N\c2ccc(Oc3ccccc3)cc2)c2ccc(Cl)cc21,5.33 µM,0.214 µM,24.9,
5.7,17 µM,0.59 µM,CCn1cc/c(=N\c2ccc(-c3ccccc3)cc2)c2ccc(C(F)(F)F)cc21,7.04 µM,0.575 µM,12.2,"inhibition [8]: inactive; inhibition [9]: inactive; IC50 [10]: 28 µM; half-life at 24 h, 1 µM ([6]; liver microsomes): 4.2 h; inhibition [12]: inactive; inhibition [13]: inactive"
